TRPC6 inhibitor = inhibitors of mouse TRPC6 channel; HEK293-TRPC6, membrane potential dye, ACh-evoked depolarization; active compounds read low; B-score at 10 µM; 310,000 tested, 1.1% active;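 active = B-score under library mean minus 3 SD, initial fluorescence not abnormally high, positive integrated signal ratio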;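 note: B-score derived from integrated fluorescence ratio over the kinetic read; more negative B-score means stronger inhibition of depolarization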
Target sequence (Q61143 whole entry, looked up): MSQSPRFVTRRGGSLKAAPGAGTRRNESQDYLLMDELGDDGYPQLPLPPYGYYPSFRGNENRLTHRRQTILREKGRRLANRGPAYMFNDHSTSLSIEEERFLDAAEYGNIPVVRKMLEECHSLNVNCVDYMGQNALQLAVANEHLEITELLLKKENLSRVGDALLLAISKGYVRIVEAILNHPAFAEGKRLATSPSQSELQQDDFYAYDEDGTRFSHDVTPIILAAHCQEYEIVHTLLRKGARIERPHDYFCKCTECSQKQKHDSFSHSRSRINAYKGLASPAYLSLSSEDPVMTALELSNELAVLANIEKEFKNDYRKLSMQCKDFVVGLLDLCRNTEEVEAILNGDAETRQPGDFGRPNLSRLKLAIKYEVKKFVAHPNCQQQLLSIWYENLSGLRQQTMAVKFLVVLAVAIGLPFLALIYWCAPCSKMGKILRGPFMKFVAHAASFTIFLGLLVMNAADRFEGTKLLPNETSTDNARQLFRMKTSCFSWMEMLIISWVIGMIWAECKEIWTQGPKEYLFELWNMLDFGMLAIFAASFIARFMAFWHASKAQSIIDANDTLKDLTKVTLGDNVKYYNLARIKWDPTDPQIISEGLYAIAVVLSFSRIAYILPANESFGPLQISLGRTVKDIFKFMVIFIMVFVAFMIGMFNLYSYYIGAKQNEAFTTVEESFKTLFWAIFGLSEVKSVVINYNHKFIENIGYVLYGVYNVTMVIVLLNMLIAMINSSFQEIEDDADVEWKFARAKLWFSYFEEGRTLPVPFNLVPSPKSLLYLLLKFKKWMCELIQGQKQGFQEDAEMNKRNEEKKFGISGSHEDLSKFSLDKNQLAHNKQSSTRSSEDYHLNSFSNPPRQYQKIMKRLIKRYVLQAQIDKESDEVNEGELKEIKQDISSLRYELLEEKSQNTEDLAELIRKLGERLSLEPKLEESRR
TRPC4 block = TRPC4 (mouse) channel inhibition; HEK293 TRPC4beta/mu-opioid, DAMGO-evoked Fluo4 calcium flux; active compounds read low; B-score at 10 µM; AID 2247; 300,000 tested, 0.39% active;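 active = B-score over 3 SD under the library average, no early fluorescence shift, positive overall ratio signal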
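Signal: kinetic Fluo4 fluorescence imaging of calcium influx. Material: stable TRPC4beta/mu-opioid receptor HEK293 cells. Probe or stimulus: DAMGO in two steps, submaximal then maximal.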
TRPC6 act = activates the mouse TRPC6 cation channel. AID 2550. HEK293-TRPC6 membrane potential dye fluorescence; active compounds read high. 310,000 tested, 0.13% active. Q61143. B-score at 10 µM;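 active = B-score of the integrated fluorescence ratio above library mean plus 3 SD, and starting fluorescence ratio within library mean plus 5 SD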;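 note: higher score means more depolarization so channel activation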
TRPC4 potent = allosterically enhances the mouse TRPC4 cation channel; Q9QUQ5; B-score at 10 µM; AID 2227; HEK293 TRPC4beta/mu-opioid, DAMGO EC20, Fluo-4 Ca2+ flux; active compounds read high; 310,000 tested, 0.42% active;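 active = B-score of calcium response area above 5 SD of library B-scores, with initial fluorescence ratio within 5 SD of library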
TRPC4 agonist = opens the mouse TRPC4 cation channel; Q9QUQ5; HEK293 TRPC4beta/mu-opioid, Fluo4 calcium fluorescence; active compounds read high; B-score at 10 µM; 310,000 tested, 0.49% active; AID 2237;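 active = B-score above 5 SD of library B-scores, and initial fluorescence ratio not above library mean plus 5 SD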;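 note: positive B-score marks a calcium rise read as TRPC4 activation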
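Assay system: HEK293 stable line with TRPC4beta plus mu-opioid receptor; schedule: 45 min room-temperature Fluo4 loading, 110 s read; technique: kinetic Fluo4 calcium fluorescence; evaluation: integrated baseline-normalised fluorescence ratio, converted to per-well B score; controls: buffer (low) and maximal DAMGO (high)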
TRPC4 sel inh 2 = second check of whether TRPC6 inhibitors also affect mouse TRPC4. 920 tested, 42% active. HEK293 TRPC4/MOR, membrane potential dye fluorescence; channel activated by saturating DAMGO dose. shares compounds with TRPC6 inhibitor. inhibition, % at 10 µM;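 active = compounds whose fluorescence signal differed from control wells by over 3 SD, either direction, in both duplicate plates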
TRPC4 spec = tests whether TRPC6 inhibitors also affect mouse TRPC4 | HEK293 TRPC4/mu-opioid, membrane potential fluorescence | AID 2777 | 920 tested, 61% active | activity change, negative = inhibition, % at 10 µM | shares compounds with TRPC6 inhibitor;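 active = rise or fall in signal beyond 3 SD of buffer-only wells in both replicate plates, either sign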;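 note: integrated kinetic ratio of fluorescence range over baseline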
HEK293 MPD ctr 2-1 = second check of TRPC6 inhibitor effects in parental HEK293 cells; shares compounds with TRPC6 inhibitor; parental HEK293 membrane potential dye fluorescence; maximal acetylcholine challenge after compound addition; signal change vs control, % at 10 µM; 920 tested, 31% active; AID 2779;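 active = membrane potential signal moving either way by over 3 SD of the maximum-effect control, in both duplicate plates, meaning non-specific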
HEK293 MPD ctr-1 = parental HEK293 nonspecific activity of TRPC6 inhibitors | shares compounds with TRPC6 inhibitor | parental HEK293 membrane potential dye fluorescence | membrane potential signal change, % at 10 µM | 920 tested, 60% active | AID 2780;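 active = membrane potential signal shifting up or down by more than 3 SD of buffer-only wells, on both duplicate plates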
HEK293 MPD ctr-2 = parental HEK293 nonspecific activity of TRPC6 modulators. shares compounds with TRPC6 inhibitor. AID 488924. membrane potential dye fluorescence. membrane potential signal change, % at 10 µM. 2,400 tested, 51% active;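 active = membrane potential signal moves up or down beyond 5 SD from buffer-only wells, on both duplicate plates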
HEK293 MPD ctr 2-2 = second counter-screen for TRPC6 modulators: effect in parental HEK293 cells | shares compounds with TRPC6 inhibitor | 2,400 tested, 14% active | AID 488926 | membrane potential dye fluorescence; after compound, maximal acetylcholine stimulation | inhibition, % at 10 µM;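 active = membrane potential signal drops by more than 5 SD from the mean control signal, in both duplicate plates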
TRPC4 ctr mod = selectivity of TRPC6 modulators against mouse TRPC4 | percent change from control (negative = decrease, positive = increase), % at 10 µM | shares compounds with TRPC6 inhibitor | HEK293 TRPC4/mu-opioid, membrane potential fluorescence | 2,400 tested, 69% active;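 active = membrane potential signal moved up or down beyond 5 SD of buffer control wells, in both duplicate plates, actives on both sides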
TRPC4 ctr inh 2 = second check of whether TRPC6 modulators also affect mouse TRPC4. AID 488928. inhibition, % at 10 µM. 2,400 tested, 55% active. HEK293 TRPC4/mu-opioid, membrane potential dye fluorescence; stimulated with maximal-effect DAMGO. shares compounds with TRPC6 inhibitor;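 active = drop in membrane potential signal beyond 5 SD of the control wells in both duplicate plates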;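 note: TRPC4 counter screen for TRPC6 hits run under conditions tuned for TRPC6 not TRPC4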
TRPC6 inh conf = mouse TRPC6 inhibitor confirmation; AID 488960; 3,300 tested, 43% active; inhibition, % at 10 µM; shares compounds with TRPC6 inhibitor; HEK293-TRPC6, membrane potential dye, ACh-evoked depolarization;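 active = fluorescence ratio falls more than 5 SD below the full-stimulation control mean, in both duplicate runs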;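 note: integrated fluorescence ratio of peak minus minimum over baseline after agonist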
TRPC6 act conf = mouse TRPC6 activator confirmation | HEK293-TRPC6 membrane potential dye fluorescence, FDSS | shares compounds with TRPC6 inhibitor | AID 488961 | 2,800 tested, 11% active | activation, % at 10 µM;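 active = ratio signal rise beyond 5 SD above unstimulated control wells' mean, seen in both duplicate runs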
Numbers stand for hits. Most compounds without a hit are left out; they make up all but 2.3% or so of the library.

What do the screens show for `COc1cc(CN2CCc3ccccc3C2)ccc1O`?
TRPC6 inhibitor: inactive; TRPC4 block: inactive; TRPC6 act: inactive; TRPC4 potent: inactive; TRPC4 agonist: inactive

How did CCN(CC)CCOC(=O)c1ccc(NC(=O)C2(c3ccccc3)CCCC2)cc1 do in these assays?
TRPC6 inhibitor: -5.2; TRPC4 block: inactive; TRPC6 act: inactive; TRPC4 potent: inactive; TRPC4 agonist: inactive; HEK293 MPD ctr-2: 125%; HEK293 MPD ctr 2-2: inactive; TRPC4 ctr mod: 16%; TRPC4 ctr inh 2: 58%; TRPC6 inh conf: inactive

What do the screens show for `OC(C#CCN1CCCC1)(c1ccccc1)c1cccc(F)c1` (stereo not drawn)?
TRPC6 inhibitor: -5.5; TRPC4 block: inactive; TRPC6 act: inactive; TRPC4 potent: inactive; TRPC4 agonist: inactive; HEK293 MPD ctr-2: inactive; HEK293 MPD ctr 2-2: 123%; TRPC4 ctr mod: 14%; TRPC4 ctr inh 2: 32%; TRPC6 inh conf: 96%

What do the screens show for `CCN(CC)CCC(=O)Nc1cccc2c1C(=O)c1ccccc1C2=O`?
TRPC6 inhibitor: -6.4; TRPC4 block: inactive; TRPC6 act: inactive; TRPC4 potent: inactive; TRPC4 agonist: inactive; HEK293 MPD ctr-2: inactive; HEK293 MPD ctr 2-2: inactive; TRPC4 ctr mod: -30%; TRPC4 ctr inh 2: 46%; TRPC6 inh conf: 52%; TRPC6 act conf: inactive

What do the screens show for `O=C(Nc1cc(S(=O)(=O)N2CCOCC2)ccc1N1CCOCC1)c1cnccn1`?
TRPC6 inhibitor: inactive; TRPC4 block: inactive; TRPC6 act: inactive; TRPC4 potent: inactive; TRPC4 agonist: inactive

Results for CC(C)Nc1ccc(Nc2ccnc3cc4ccccc4cc23)cc1 ?
TRPC6 inhibitor: -6.2; TRPC4 block: inactive; TRPC6 act: inactive; TRPC4 potent: inactive; TRPC4 agonist: inactive; HEK293 MPD ctr-2: inactive; HEK293 MPD ctr 2-2: inactive; TRPC4 ctr mod: inactive; TRPC4 ctr inh 2: 54%; TRPC6 inh conf: inactive; TRPC6 act conf: inactive

What do the screens show for `CCN1CCN(c2ccc(S(=O)(=O)N3CCCCC3)cc2NC(=O)c2ccc(OC(F)F)cc2)CC1`?
TRPC6 inhibitor: inactive; TRPC4 block: inactive; TRPC6 act: inactive; TRPC4 potent: inactive; TRPC4 agonist: inactive

Results for CCN(CC)CCNC(=O)c1ccc(NC(=O)c2ccc(S(=O)(=O)N3CCCCCC3)cc2)cc1 ?
TRPC6 inhibitor: inactive; TRPC4 block: inactive; TRPC6 act: inactive; TRPC4 potent: inactive; TRPC4 agonist: inactive

What do the screens show for `COc1cc(N/C(N)=N/c2nc(C)cc(C)n2)c(OC)cc1Cl`?
TRPC6 inhibitor: -8.2; TRPC4 block: inactive; TRPC6 act: inactive; TRPC4 potent: inactive; TRPC4 agonist: inactive; TRPC4 sel inh 2: inactive; TRPC4 spec: -11%; HEK293 MPD ctr 2-1: inactive; HEK293 MPD ctr-1: -170%; TRPC6 inh conf: 90%; TRPC6 act conf: inactive

How did CCc1ccc2c(c1)C1(NN=C(c3ccc(C)cc3)S1)C(=O)N2 (stereo not drawn) do in these assays?
TRPC6 inhibitor: inactive; TRPC4 block: inactive; TRPC6 act: inactive; TRPC4 potent: inactive; TRPC4 agonist: inactive

How did Cc1ccc(-n2c(-c3ccccc3)c[n+]3c2CCC3)cc1 do in these assays?
TRPC6 inhibitor: inactive; TRPC4 block: inactive; TRPC6 act: inactive; TRPC4 potent: inactive; TRPC4 agonist: inactive

What do the screens show for `O=C1CC(NS(=O)(=O)c2cc(F)ccc2F)CN1c1ccc2c(c1)OCCO2` (stereo not drawn)?
TRPC6 inhibitor: inactive; TRPC4 block: inactive; TRPC6 act: inactive; TRPC4 potent: inactive; TRPC4 agonist: inactive

Results for CCN1CCN(c2c(Cl)cccc2NC(=O)c2ccc([N+](=O)[O-])cc2)CC1 ?
TRPC6 inhibitor: -5.9; TRPC4 block: inactive; TRPC6 act: inactive; TRPC4 potent: inactive; TRPC4 agonist: 99; HEK293 MPD ctr-2: -225%; HEK293 MPD ctr 2-2: inactive; TRPC4 ctr mod: -34%; TRPC4 ctr inh 2: 63%; TRPC6 inh conf: inactive; TRPC6 act conf: inactive

What do the screens show for `COc1ccc(Nc2nc(N)c3ccccc3n2)c(OC)c1`?
TRPC6 inhibitor: -10; TRPC4 block: -7; TRPC6 act: inactive; TRPC4 potent: inactive; TRPC4 agonist: inactive; HEK293 MPD ctr-2: -202%; HEK293 MPD ctr 2-2: 86%; TRPC4 ctr mod: -42%; TRPC4 ctr inh 2: 92%; TRPC6 inh conf: 90%; TRPC6 act conf: inactive

How did Fc1cccc(Cc2noc(CN3CCN(C4CCc5ccccc5C4)CC3)n2)c1 (stereo not drawn) do in these assays?
TRPC6 inhibitor: -7.8; TRPC4 block: inactive; TRPC6 act: inactive; TRPC4 potent: inactive; TRPC4 agonist: inactive; TRPC4 sel inh 2: inactive; TRPC4 spec: 14%; HEK293 MPD ctr 2-1: 290%; HEK293 MPD ctr-1: 13%; TRPC6 inh conf: inactive

How did Cc1ccc(SCC(=O)O/N=C(\N)c2cccnc2)cc1 do in these assays?
TRPC6 inhibitor: inactive; TRPC4 block: inactive; TRPC6 act: inactive; TRPC4 potent: inactive; TRPC4 agonist: inactive

What do the screens show for `CCCC1Cc2[nH]c(=O)c(C#N)cc2CO1` (stereo not drawn)?
TRPC6 inhibitor: inactive; TRPC4 block: inactive; TRPC6 act: inactive; TRPC4 potent: inactive; TRPC4 agonist: inactive

Results for COc1cc2c(cc1OC)C(NNC(=O)c1ccc(Br)o1)=NC(C)(C)C2 ?
TRPC6 inhibitor: inactive; TRPC4 block: inactive; TRPC6 act: inactive; TRPC4 potent: inactive; TRPC4 agonist: inactive
